Measured values: ChEMBL document CHEMBL1126712, “Design, synthesis, and pharmacological evaluation of potent xanthone dicarboxylic acid leukotriene B4 receptor antagonists” (J Med Chem, 1993)

Assays:
Homo sapiens [1] = organism: Homo sapiens; test: LTB4-induced chemotaxis of the human neutrophils; type: functional
Homo sapiens [2] = organism: Homo sapiens; test: The activity of suppression of the FMLP-mediated response; type: functional
Method in brief: (§1)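 Luminol-dependent chemiluminescence of human neutrophils (1 × 10⁷/mL) in Ca/Mg-free Dulbecco's PBS, pH 7.4, with cytochalasin B, stirred at 900 rpm and 37 °C in an aggregometer. Antagonist was added at 2 min, then Ca²⁺/Mg²⁺. After 1 min, luminol and agonist (LTB₄ or FMLP, 30 nM) were added and the maximum response recorded. Cells from five individuals.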

[3] = molecular target: T1, Leukotriene B4 receptor 1 (Homo sapiens, UniProt Q15722); test: Relative potency against LTB4 receptor was determined
Homo sapiens [4] = organism: Homo sapiens; test: Inhibition of luminol-dependent chemiluminescence induced by stimulating the neutrophil cells with FMLP (N-formyl-L-methionyl-L-leucyl-l-phenylalanine); type: functional, cell-based; method in brief: as §1
[5] = molecular target: T1, Leukotriene B4 receptor 1; test: Inhibition of specific binding of LTB4 ( 0.1 nM) to receptors on intact human neutrophils
Method in brief: (§2)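 Intact human neutrophils from heparinized venous blood of normal volunteers, isolated by Ficoll-Hypaque centrifugation, dextran 70 sedimentation and hypotonic lysis (≥90% neutrophils, ≥90% viable). Cells at 2 × 10⁷/mL in Ca/Mg-free Hanks' with 0.1% ovalbumin, [³H]LTB₄ final 0.1 nM, compound in DMSO (final 1.9%). Incubation 10 min at 4 °C, harvest, scintillation counting. Nonspecific binding from 10 000-fold excess unlabeled LTB₄. Triplicate tubes.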

[6] = molecular target: T1, Leukotriene B4 receptor 1; test: Inhibition constant against binding of [3H]LTB4 to human neutrophils; method in brief: as §2
Homo sapiens [7] = organism: Homo sapiens; test: Inhibition of luminol-dependent chemiluminescence induced by stimulating the neutrophil cells with LTB4.; type: functional, cell-based; method in brief: as §1
[8] = molecular target: T1, Leukotriene B4 receptor 1; test: Inhibition of binding of [3H]LTB4 to receptor […]
Method in brief: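 Intact human neutrophils isolated from heparinized blood of normal volunteers (Ficoll-Hypaque, dextran sedimentation, hypotonic lysis) were suspended at 2 × 10⁷ cells/mL in Ca/Mg-free HBSS with 0.1% ovalbumin. Tubes held 0.1 nM final [³H]LTB₄ and compound in DMSO (1.9% final), ran 10 min at 4 °C, then were harvested for scintillation counting. Triplicate tubes; nonspecific binding set with 10 000-fold unlabeled LTB₄.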

Homo sapiens [9] = organism: Homo sapiens; test: The antagonist activity measured as blockade of the FMLP reaction in neutrophils; type: functional; method in brief: as §1
Homo sapiens [10] = organism: Homo sapiens; test: Inhibition of LTB-4 induced chemotaxis of human neutrophils; type: functional

T1 sequence (Q15722 whole entry): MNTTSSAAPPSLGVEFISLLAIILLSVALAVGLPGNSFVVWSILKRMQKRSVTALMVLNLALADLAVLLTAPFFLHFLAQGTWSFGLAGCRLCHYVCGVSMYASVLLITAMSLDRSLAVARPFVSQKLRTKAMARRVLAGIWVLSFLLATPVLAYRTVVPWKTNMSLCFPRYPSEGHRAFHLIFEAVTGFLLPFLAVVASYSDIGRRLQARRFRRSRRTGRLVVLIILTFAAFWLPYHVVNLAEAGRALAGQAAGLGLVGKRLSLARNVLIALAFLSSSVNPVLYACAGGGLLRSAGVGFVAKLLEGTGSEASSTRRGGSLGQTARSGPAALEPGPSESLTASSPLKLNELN

Row | Compound | Relative potency [3] | IC50 [5] [µM] | also measured
1 | COc1ccc(/C=C/CCCCOc2ccc3c(=O)c4cc(C(=O)O)ccc4oc3c2CCC(=O)O)cc1 | 338 | 0.0062 | IC50 (Homo sapiens [1]): 0.899 µM; IC50 (Homo sapiens [2]): 2.17 µM; IC50 (Homo sapiens [4]): 1.6 µM; Ki [6]: 0.0059 µM; IC50 (Homo sapiens [7]): 0.055 µM
2 | CCCCCCCCCCOc1ccc(C(=O)c2cccc(C(=O)O)c2)cc1CCC(=O)O | 10 | 0.21 | –
3 | CCCCCCCCCCOc1cc2oc3ccc(C(=O)O)cc3c(=O)c2cc1CCC(=O)O | 2.5 | 0.832 | –
4 | COc1ccc(/C=C/CCCCOc2ccc(C(=O)c3cccc(C(=O)O)c3)cc2CCC(=O)O)cc1 | – | – | IC50 [8]: 0.0019 µM
5 | CCCCCCCCCCOc1ccc2c(=O)c3cccc(C(=O)O)c3oc2c1CCC(=O)O | 1 | 2.1 | –
6 | CCCCCCCCCCOc1cc2oc3c(C(=O)O)cccc3c(=O)c2cc1CCC(=O)O | 1.2 | 1.77 | –
7 | CCCCCCCCCCOc1ccc2c(=O)c3cc(C(=O)O)ccc3oc2c1CCC(=O)O | 49 | 0.043 | IC50 (Homo sapiens [9]): 1.21 µM; IC50 (Homo sapiens [4]): 0.734 µM; IC50 (Homo sapiens [10]): 7.9 µM; IC50 (Homo sapiens [7]): 0.342 µM
